Laboratory results taken from ChEMBL document CHEMBL3804828, “2,4,6-Triaminopyrimidine as a Novel Hinge Binder in a Series of PI3Kδ Selective Inhibitors” (J Med Chem, 2016).
pEC50, pIC50: −log10 of the molar value.

How the values were obtained:
[1] = target: PI3-kinase p110-delta/p85-alpha (Homo sapiens, UniProt O00329); assay: Inhibition human full length PI3Kdelta catalytic subunit/p85alpha assessed as formation of PIP3 after 30 mins by europium labeled GRP-based TR-FRET assay; assay type: protein-complex assay
Sequence of PI3-kinase p110-delta/p85-alpha (P27986 whole entry): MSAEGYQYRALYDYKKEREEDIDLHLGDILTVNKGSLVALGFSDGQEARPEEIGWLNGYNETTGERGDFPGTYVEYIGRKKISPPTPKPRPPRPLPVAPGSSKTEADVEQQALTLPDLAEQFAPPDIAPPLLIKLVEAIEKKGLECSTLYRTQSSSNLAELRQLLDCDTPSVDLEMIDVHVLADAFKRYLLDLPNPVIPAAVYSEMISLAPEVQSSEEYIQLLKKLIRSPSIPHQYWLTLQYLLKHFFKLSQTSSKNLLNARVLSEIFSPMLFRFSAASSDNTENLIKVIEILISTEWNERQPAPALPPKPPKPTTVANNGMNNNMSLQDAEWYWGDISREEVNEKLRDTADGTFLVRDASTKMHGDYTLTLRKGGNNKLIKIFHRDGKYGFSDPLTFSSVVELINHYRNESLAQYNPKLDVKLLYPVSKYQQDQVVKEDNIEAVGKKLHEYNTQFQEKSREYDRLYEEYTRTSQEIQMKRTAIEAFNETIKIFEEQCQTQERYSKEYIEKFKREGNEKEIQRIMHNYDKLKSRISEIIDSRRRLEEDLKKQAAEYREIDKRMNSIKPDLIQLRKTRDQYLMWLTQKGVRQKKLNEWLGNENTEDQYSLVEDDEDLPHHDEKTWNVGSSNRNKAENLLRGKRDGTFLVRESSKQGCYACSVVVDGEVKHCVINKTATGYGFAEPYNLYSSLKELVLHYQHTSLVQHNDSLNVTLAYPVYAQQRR
Sequence of PI3-kinase p110-delta/p85-alpha (O00329 whole entry): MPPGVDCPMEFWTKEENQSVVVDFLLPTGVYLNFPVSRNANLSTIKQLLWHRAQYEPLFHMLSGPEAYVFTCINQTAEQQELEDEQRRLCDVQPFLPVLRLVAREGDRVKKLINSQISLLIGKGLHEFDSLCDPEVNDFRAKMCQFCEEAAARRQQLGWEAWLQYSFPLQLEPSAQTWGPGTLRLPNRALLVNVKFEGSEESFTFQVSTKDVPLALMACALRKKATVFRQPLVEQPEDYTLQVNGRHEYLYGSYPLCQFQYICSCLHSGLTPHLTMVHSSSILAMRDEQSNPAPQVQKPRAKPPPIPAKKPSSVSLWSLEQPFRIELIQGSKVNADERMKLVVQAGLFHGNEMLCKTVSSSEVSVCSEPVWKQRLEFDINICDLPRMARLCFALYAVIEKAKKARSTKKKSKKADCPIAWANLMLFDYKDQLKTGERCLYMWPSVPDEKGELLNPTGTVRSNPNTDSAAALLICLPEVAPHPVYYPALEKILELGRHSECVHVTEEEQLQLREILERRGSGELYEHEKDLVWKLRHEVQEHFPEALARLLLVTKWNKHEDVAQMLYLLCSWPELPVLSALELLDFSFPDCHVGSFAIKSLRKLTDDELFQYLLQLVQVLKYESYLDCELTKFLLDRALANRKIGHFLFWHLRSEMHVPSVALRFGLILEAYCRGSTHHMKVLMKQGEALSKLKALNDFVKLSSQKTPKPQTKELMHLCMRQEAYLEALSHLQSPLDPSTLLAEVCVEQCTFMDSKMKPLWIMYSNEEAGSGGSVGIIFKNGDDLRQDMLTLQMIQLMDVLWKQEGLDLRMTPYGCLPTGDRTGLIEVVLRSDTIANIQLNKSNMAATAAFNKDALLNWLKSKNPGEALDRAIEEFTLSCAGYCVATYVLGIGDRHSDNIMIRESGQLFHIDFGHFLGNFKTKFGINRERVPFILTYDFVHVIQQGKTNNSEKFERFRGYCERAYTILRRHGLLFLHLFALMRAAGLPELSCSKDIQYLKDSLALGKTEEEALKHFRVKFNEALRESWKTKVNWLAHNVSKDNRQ

Homo sapiens [2] = species on record: Homo sapiens; assay: Selectivity ratio of IC50 for human full length PI3Kalpha catalytic subunit/p85alpha to IC50 for human full length PI3Kdelta catalytic subunit/p85alpha
How it was run: (§1)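 Ratio calculated from the isoform-specific PI3K IC50 values, with enzyme assays run in quadruplicate.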

Homo sapiens [3] = species on record: Homo sapiens; assay: Selectivity ratio of IC50 for human recombinant PI3Kbeta to IC50 for human full length PI3Kdelta catalytic subunit/p85alpha; how it was run: as §1
Hepatocyte = assay: Clearance in rat hepatocytes at 1 uM by LC/MS/MS analysis; assay type: ADME, cell-based
[4] = Clearance in dog hepatocytes at 1 uM by LC/MS/MS analysis; assay type: ADME, cell-based, Canis lupus familiaris, Hepatocyte
[5] = Plasma clearance in Lewis rat at 1 mg/kg, iv administered via infusion over 30 mins measured after 24 hrs by LC/MS/MS analysis; assay type: ADME, organism-based
How it was run: (§2)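 Female Lewis rats, n=3 per route; 30-min iv infusion at 1 mg/kg and oral dose at 5 mg/kg, both in 30% PEG 400/70% water; plasma concentration-time profiles sampled to 24 h; values as mean ± SD.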

[6] = Plasma clearance in beagle dog at 1 mg/kg, iv administered via infusion over 30 mins measured after 24 hrs by LC/MS/MS analysis; assay type: ADME, organism-based, Canis lupus familiaris
How it was run: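 Dogs, n=3 per route; iv dose 1 mg/kg in 5% ethanol/55% PEG 400/40% citrate buffer pH 2; oral dose 5 mg/kg in 15% Captisol (w/v) in water; plasma pharmacokinetics.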

[7] = Volume of distribution at steady state in Lewis rat at 1 mg/kg, iv administered via infusion over 30 mins measured after 24 hrs by LC/MS/MS analysis; assay type: ADME, organism-based; conditions: in vivo, read-out: Vdss; how it was run: as §2
[8] = Ratio of drug level in blood to plasma in Lewis rat; assay type: ADME, cell-free; conditions: blood and plasma
[9] = Ratio of drug level in blood to plasma in beagle dog; assay type: ADME, cell-free, Canis lupus familiaris; conditions: blood and plasma
[10] = Half life in beagle dog at 5 mg/kg, po administered through gavage measured after 24 hrs by LC/MS/MS analysis; assay type: ADME, organism-based, Canis lupus familiaris; conditions: in vivo
Rattus norvegicus [11] = assay: Antiarthritis activity in collagen-induced Lewis rat arthritis model assessed as reduction in ankle swelling administered bid through oral gavage for 7 days measured every day started on day 9 and continuing through day 16 of compound dosing; assay type: functional, organism-based
How it was run: (§3)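 Female Lewis rats with established collagen-induced arthritis dosed orally by gavage twice daily for 7 days (study days 10–16) with vehicle, 0.34, 1.07, 4.6 or 10 mg/kg, or dexamethasone 0.03 mg/kg; right and left ankle diameters by caliper daily, days 9–16; ankle and knee sections graded 0–5 per histopathology parameter; p < 0.05 versus arthritis + vehicle.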

Rattus norvegicus [12] = assay: In vivo inhibition of PI3Kdelta in rat B-cells assessed as reduction in […] cell activation; assay type: functional, organism-based
How it was run: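 Rat whole blood, ex vivo; B-cell activation stimulated by anti-IgD (BCR); EC50 and EC90 derived from inhibition of activation.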

Rattus norvegicus [13] = assay: In vivo inhibition of PI3Kdelta in collagen-induced Lewis rat arthritis model at 1.07 mg/kg administered bid through oral gavage at 2 to 12 hrs on 3rd and 7th day of compound dosing; assay type: functional
How it was run: (§4)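 CIA Lewis rats dosed orally twice daily; plasma drug levels measured in blood samples taken at set times post-dose on days 3 and 7; trough PI3Kδ inhibition estimated from EC50/EC90 of the rat whole-blood ex vivo BCR-induced B-cell activation assay.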

Rattus norvegicus [14] = assay: In vivo inhibition of PI3Kdelta in collagen-induced Lewis rat arthritis model at 10 mg/kg administered bid through oral gavage at 2 to 12 hrs on 3rd and 7th day of compound dosing; assay type: functional; how it was run: as §4
Rattus norvegicus [15] = assay: Antiarthritis activity in collagen-induced Lewis rat arthritis model assessed as reduction in cartilage damage at 1.07 mg/kg administered bid through oral gavage for 7 days measured every day started on day 9 and continuing through day 16 of compound dosing relative to vehicle-treated control; assay type: functional; set-up: scale not given: the % may be the effect or the level left; how it was run: as §3
Rattus norvegicus [16] = assay: Antiarthritis activity in collagen-induced Lewis rat arthritis model assessed as reduction of bone resorption at 1.07 mg/kg administered bid through oral gavage for 7 days measured every day started on day 9 and continuing through day 16 of compound dosing relative to vehicle-treated control; assay type: functional; set-up: scale not given: the % may be the effect or the level left; how it was run: as §3
Rattus norvegicus [17] = assay: Antiarthritis activity in collagen-induced Lewis rat arthritis model assessed as reduction in pannus formation administered bid through oral gavage for 7 days measured every day started on day 9 and continuing through day 16 of compound dosing; assay type: functional; how it was run: as §3
Rattus norvegicus [18] = assay: Antiarthritis activity in collagen-induced Lewis rat arthritis model assessed as reduction in cartilage damage administered bid through oral gavage for 7 days measured every day started on day 9 and continuing through day 16 of compound dosing; assay type: functional; how it was run: as §3
Rattus norvegicus [19] = assay: Antiarthritis activity in collagen-induced Lewis rat arthritis model assessed as reduction of periosteal bone width administered bid through oral gavage for 7 days measured every day started on day 9 and continuing through day 16 of compound dosing; assay type: functional; how it was run: as §3

SMILES: C[C@H](Nc1nc(N)nc(N)c1C#N)c1nc2cccc(F)c2c(=O)n1-c1cc(F)cc(F)c1
- pIC50 [1]: 8.66
- Ratio IC50 (Homo sapiens [2]): 1900
- Ratio IC50 (Homo sapiens [3]): 650
- CLH (Hepatocyte): 23.3 mL/min/kg
- CLH [4]: 4.17 mL/min/kg
- clearance [5]: 12.3 mL/min/kg
- clearance [6]: 9.67 mL/min/kg
- Vd [7]: 2.6 L/kg
- blood plasma ratio [8]: 1.4
- blood plasma ratio [9]: 2.6
- half-life [10]: 2.17 h
- Activity (Rattus norvegicus [11]): Dose-dependent effect
- EC90 (Rattus norvegicus [12]): 100 nM
- pEC50 (Rattus norvegicus [12]; Rattus norvegicus): 7.69
- inhibition in vivo at 1.07 mg/kg (Rattus norvegicus [13]): 50%
- inhibition in vivo at 10 mg/kg (Rattus norvegicus [14]): > 90%
- Activity (Rattus norvegicus [15]): 50%
- Activity (Rattus norvegicus [16]): 63%
- ED50 (Rattus norvegicus [17]): 1.5 mg/kg
- ED50 (Rattus norvegicus [18]): 1.5 mg/kg
- ED50 (Rattus norvegicus [19]): 1.5 mg/kg
